Measured values collected from several papers.
Cell line: MDA-MB-231

O=C(CCl)Nc1ccc2c(Nc3cccc(C(F)(F)F)c3)ncnc2c1 — IC50 (cell growth or viability, MTT; 24 h): 6.88 µM
[Na+].[Na+].[Na+].[O]=[V]([O-])([O-])[O-] — IC50 (cell migration, inhibitor): 5.6 µM
CC(=O)Nc1nc(C)c(-c2csc(Nc3ccccc3)n2)s1 — IC50 (cell growth or viability, MTT; 48 h): 12.2 µM
Oc1ccccc1-c1ccc2ncnc(Nc3cccc(C(F)(F)F)c3)c2c1 — IC50 (cell growth or viability, MTT; 24 h): 8.58 µM
COc1cccc([C@@H]2C[C@@H](C)OC(=O)c3cc4ccccn4c32)c1 (racemic) — IC50 (cell growth or viability, resazurin; 72 h): 53 µM
C=CCNC1=C2C[C@@H](C)C[C@H](OC)[C@H](O)[C@@H](C)/C=C(\C)[C@H](OC(N)=O)[C@@H](OC)/C=C\C=C(/C)C(=O)NC(=CC1=O)C2=O — IC50 (cell growth or viability, MTT): 0.338 µM
C[C@@H]1C[C@@H](c2cccc(Cl)c2)c2c(cc3ccccn23)C(=O)O1 (racemic) — IC50 (cell growth or viability, resazurin; 72 h): > 100 µM
CCOc1ccc(-c2nc3ccccc3n2Cc2ccccc2)cc1 — IC50 (cell growth or viability, MTT): 21.1 µM
COc1cc(OC)cc([C@H]2C[C@@H](C)OC(=O)c3cc4ccccn4c32)c1 (racemic) — IC50 (cell growth or viability, resazurin; 72 h): 20.5 µM
Clc1ccc(-c2nc3ccccc3[nH]2)cc1Cl — IC50 (cell growth or viability, MTT; 48 h): 9.83 µM
COc1nc(SC)nc(OC)c1C(=O)/C=C/[c-]1cccc1.[Fe+2].c1cc[cH-]c1 — IC50 (cell growth or viability, MTT; 72 h): 9.3 µM
CSc1ccc(-c2nc3ccc(C)cc3n2Cc2ccccc2)cc1 — IC50 (cell growth or viability, MTT): 21.9 µM
CC(C)[C@H](N)c1nc2cc(-c3ccncc3F)sc2c(=O)[nH]1 — IC50 (cell growth or viability, MTT): 1.19 µM
COc1cc(/C=C2\SC(=O)NC2=O)ccc1OCc1ccc(Cl)cc1Cl — IC50 (cell growth or viability, MTT; 48 h): 25.6 µM
COc1ccc(-c2nc3ccccc3[nH]2)cc1O — IC50 (cell growth or viability, MTT; 48 h): 88.1 µM
C[C@@H]1C[C@H](c2cccc(F)c2)c2c(cc3ccccn23)C(=O)O1 (racemic) — IC50 (cell growth or viability, resazurin; 72 h): 79.5 µM
O=C(Nc1nnc(-c2cc3ccccc3[nH]2)s1)c1cc2c([nH]c3ccccc32)c(-c2ccccc2)n1 — IC50 (cell growth or viability, MTT; 72 h): 3.94 µM
Cc1nc(Nc2ncc(C(=O)Nc3c(C)cccc3Cl)s2)cc(N2CCN(CCO)CC2)n1 — IC50 (cell growth or viability, MTT; 48 h): 19.4 µM
C[C@H]1O[C@@H](n2cc(F)c(=O)[nH]c2=O)[C@H](O)[C@@H]1O — IC50 (cell growth or viability, CCK-8; 48 h): > 50 µM
COc1ccc(/C=C/C(=O)c2cc(Br)ccc(=O)c2O)cc1 — IC50 (cell growth or viability, MTT; 48 h): 5.5 µM
C=CC1=C(C)c2cc3[nH]c(cc4nc(cc5[nH]c(cc1n2)c(C)c5CCC(=O)O)C(CCC(=O)O)=C4C)c(C)c3C=C — IC50 (cell growth or viability; 4 h, dark): > 100 µM
COc1cccc2c1C(=O)c1c(O)c3c(c(O)c1C2=O)C[C@@](O)(C(=O)CO)C[C@@H]3O[C@H]1C[C@H](N)[C@H](O)[C@H](C)O1 — IC50 (cell growth or viability, MTT): 4.27 µM
FC(F)(F)c1cccc(Nc2ncnc3ccc(-c4ccc(CN5CCOCC5)cc4)cc23)c1 — IC50 (cell growth or viability, MTT; 24 h): 8.56 µM
COc1cccc2c1C(=O)c1c(O)c3c(c(O)c1C2=O)C[C@@](O)(C(=O)CO)C[C@@H]3O[C@H]1C[C@H](N)[C@H](O)[C@H](C)O1 — IC50 (cell growth or viability, MTT; 72 h): 1.48 µM
Oc1cccc(Nc2ccc3ncnc(Nc4cccc(C(F)(F)F)c4)c3c2)c1 — IC50 (cell growth or viability, MTT; 24 h): 3.34 µM
C[C@@H]1C[C@H](c2ccc(Br)cc2)c2c(cc3ccccn23)C(=O)O1 (racemic) — IC50 (cell growth or viability, resazurin; 72 h): 16.7 µM
COc1ccc(-c2nc(C(=O)Nc3nnc(-c4cc5ccccc5[nH]4)s3)cc3c2[nH]c2ccccc23)cc1 — IC50 (cell growth or viability, MTT; 72 h): 3.28 µM
CC(=O)CC(=O)[c-]1cccc1.[Fe+2].c1cc[cH-]c1 — IC50 (cell growth or viability, MTT; 96 h): 47 µM
COc1ccc(Br)cc1/C=C/C(=O)c1ccc(NC(C)=O)cc1 — IC50 (cell growth or viability, MTT; 48 h): 3 µM
CN(C)c1ccc(-c2nc3ccccc3[nH]2)cc1 — IC50 (cell growth or viability, MTT; 48 h): 29.1 µM
O=C(Nc1nnc(-c2cc3ccccc3[nH]2)s1)c1cc2c([nH]c3ccccc32)c(-c2ccc(F)cc2)n1 — IC50 (cell growth or viability, MTT; 72 h): 6.79 µM
CCN1CCN(Cc2ccc(Nc3ncc(F)c(-c4cc(F)c5nc(C)n(C(C)C)c5c4)n3)nc2)CC1 — IC50 (cell growth or viability, CCK-8): 1.67 µM
COc1ccc(-c2ccc3ncnc(Nc4cccc(C(F)(F)F)c4)c3c2)cc1 — IC50 (cell growth or viability, MTT; 24 h): 6.39 µM
CCOc1ccc(-c2nc3ccccc3[nH]2)cc1 — IC50 (cell growth or viability, MTT; 48 h): > 100 µM
Cc1cc(NS(=O)(=O)c2ccc(NC(=O)COc3ccc(C(C)(C)c4ccccc4)cc3)cc2)nc(C)n1 — IC50 (cell growth or viability, MTT; 48 h): 39 µM
COc1cc([C@@H]2C[C@@H](C)OC(=O)c3cc4ccccn4c32)cc(OC)c1OC (racemic) — IC50 (cell growth or viability, resazurin; 72 h): > 100 µM
FC(F)(F)c1cccc(Nc2ncnc3ccc(-c4ccsc4)cc23)c1 — IC50 (cell growth or viability, MTT; 24 h): 2.96 µM
Nc1ccn([C@@H]2O[C@H](CO)[C@@H](O)C2(F)F)c(=O)n1 — IC50 (cell growth or viability, resazurin; 72 h): 4.5 µM
C[C@H]1[C@@H](O)O[C@@H]2O[C@@]3(C)CC[C@H]4[C@H](C)CC[C@@H]1[C@@]24OO3 — IC50 (cell growth or viability, CCK-8; 48 h): > 50 µM
COc1cc(Nc2nccc(-c3cnn4nc(OC)ccc34)n2)cc(C(F)(F)F)c1 — IC50 (cell growth or viability, ATP luminescence): 1.8 µM
Oc1ccc(-c2ccc3ncnc(Nc4cccc(C(F)(F)F)c4)c3c2)cc1 — IC50 (cell growth or viability, MTT; 24 h): 3.96 µM
CC(=O)O[C@@]12CO[C@@H]1C[C@H](O)[C@@]1(C)C(=O)[C@H](O)C3=C(C)[C@@H](OC(=O)[C@H](O)[C@@H](NC(=O)OC(C)(C)C)c4ccccc4)C[C@@](O)([C@@H](OC(=O)c4ccccc4)[C@H]21)C3(C)C — IC50 (cell growth or viability, ATP luminescence; 72 h): 0.0022 µM
COc1c(C)c(OC)c2c(c1C)OC(c1ccccc1)CC2=O (stereo not drawn) — IC50 (cell growth or viability, SRB; 72 h): > 50 µM
CC(C)CCC[C@@H](C)[C@H]1CC[C@H]2[C@@H]3CC=C4C[C@@H](O)CC[C@]4(C)[C@H]3CC[C@]12C — IC50 (cell growth or viability, resazurin; 72 h): > 30 µM
C=CCn1c(-c2ccc([N+](=O)[O-])cc2)nc2ccccc21 — IC50 (cell growth or viability, MTT): 43.9 µM
O=C(CSc1nc2ccc(N=Cc3ccc(Sc4nnnn4-c4ccccc4)o3)cc2s1)N1CCOCC1 — IC50 (cell growth or viability, MTT; 48 h): 21 µM
Fc1ccc(-c2nc3ccccc3n2Cc2ccccc2)cc1 — IC50 (cell growth or viability, MTT): 34.6 µM
O=C1CCC2(Oc3cccc4cccc(c34)O2)c2c(O)ccc(O)c21 — IC50 (cell growth or viability, resazurin; 72 h): > 25 µM
